Test results reported in ChEMBL document CHEMBL1132557, “Novel, potent, semisynthetic antimalarial carba analogues of the first-generation 1,2,4-trioxane artemether” (J Med Chem, 1999).

How the values were obtained:
Plasmodium falciparum [1] = test: In vitro antimalarial activity against chloroquine-sensitive Plasmodium falciparum HB3; format: functional, organism-based
Procedure, shortened: (§1)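 P. falciparum kept in human erythrocytes in RPMI 1640 with 25 mM HEPES, 32 mM NaHCO3, 10% human serum, under 3% O2/4% CO2/93% N2. 48-h assay at 2% parasitemia, 0.5% hematocrit; DMSO stocks diluted in medium; triplicates. [3H]hypoxanthine (0.5 μCi) added at 24 h, harvested 24 h later; IC50 by probit interpolation of log dose-response.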

Plasmodium falciparum [2] = test: In vitro antimalarial activity against chloroquine-resistant Plasmodium falciparum K1
Mus musculus = test: Compound was tested in vivo for antimalarial activity against Plasmodium berghei in the mice (Mus musculus) model.; format: functional
Procedure, shortened: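 Male random Swiss albino mice, 18-22 g, infected ip with 10^7 P. berghei NS-strain parasitized erythrocytes; ip dosing once daily for four consecutive days starting on infection day; vehicle methanol/PBS/DMSO (2:5:3). Parasitemia read the day after last dose; ED50 (50% suppression vs vehicle-only controls) taken from log dose vs parasitemia plot.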

Plasmodium falciparum [3] = test: In vitro antimalarial activity against chloroquine-sensitive Plasmodium falciparum K1; format: functional, organism-based; procedure, shortened: as §1

SMILES | IC50 (Plasmodium falciparum [1]) [nM] | IC50 (Plasmodium falciparum [2]) [nM] | ED50 (Mus musculus) [mg/kg] | IC50 (Plasmodium falciparum [3]) [nM]
C[C@H]1[C@@H](CCOCc2ccc(F)cc2)O[C@@H]2OC3(C)CC[C@H]4[C@H](C)CC[C@@H]1[C@@]24OO3 (single isomer, unassigned) | 0.73 | 6.08 | – | –
C[C@@H]1CC[C@H]2[C@@H](C)C(=O)O[C@@H]3O[C@@]4(C)CC[C@@H]1[C@]32OO4 [ARTEMISININ] | 3.04 | 3.6 | – | –
C[C@H]1[C@@H](CCO)O[C@@H]2OC3(C)CC[C@H]4[C@H](C)CC[C@@H]1[C@@]24OO3 (single isomer, unassigned) | 3.51 | 6.67 | 7.81 | –
C[C@H]1[C@@H](CCOC(=O)c2cccc(C(F)(F)F)c2)O[C@@H]2OC3(C)CC[C@H]4[C@H](C)CC[C@@H]1[C@@]24OO3 (single isomer, unassigned) | 0.64 | 4.7 | – | –
CO[C@H]1O[C@@H]2O[C@@]3(C)CC[C@H]4[C@H](C)CC[C@@H]([C@H]1C)[C@@]24OO3 [ARTEMETHER] | – | – | 3.15 | –
C[C@H]1[C@@H](CCOC(=O)c2ccccc2F)O[C@@H]2OC3(C)CC[C@H]4[C@H](C)CC[C@@H]1[C@@]24OO3 (single isomer, unassigned) | 0.53 | 1.12 | – | –
C[C@H]1[C@@H](CCOC(=O)c2cccc(F)c2)O[C@@H]2OC3(C)CC[C@H]4[C@H](C)CC[C@@H]1[C@@]24OO3 (single isomer, unassigned) | 0.35 | 3.78 | 6.99 | –
C[C@H]1[C@@H](O)O[C@@H]2O[C@@]3(C)CC[C@H]4[C@H](C)CC[C@@H]1[C@@]24OO3 [ARTENIMOL] | 1.04 | 2.2 | 1.15 | –
C[C@H]1[C@@H](CCOCc2cccc(F)c2)O[C@@H]2OC3(C)CC[C@H]4[C@H](C)CC[C@@H]1[C@@]24OO3 (single isomer, unassigned) | 0.32 | 6.43 | – | –
C[C@H]1[C@@H](CCOC(=O)c2ccc(F)cc2)O[C@@H]2OC3(C)CC[C@H]4[C@H](C)CC[C@@H]1[C@@]24OO3 (single isomer, unassigned) | 0.69 | 1.92 | – | –
C[C@H]1[C@@H](CCOCc2ccccc2C(F)(F)F)O[C@@H]2OC3(C)CC[C@H]4[C@H](C)CC[C@@H]1[C@@]24OO3 (single isomer, unassigned) | 1.64 | 3.6 | – | –
C[C@H]1[C@@H](CCOC(=O)c2ccc(C(F)(F)F)cc2)O[C@@H]2OC3(C)CC[C@H]4[C@H](C)CC[C@@H]1[C@@]24OO3 (single isomer, unassigned) | 0.59 | 14.2 | – | –
C[C@H]1[C@@H](CCOCc2ccc(C(F)(F)F)cc2)O[C@@H]2OC3(C)CC[C@H]4[C@H](C)CC[C@@H]1[C@@]24OO3 (single isomer, unassigned) | 4.24 | – | – | 3.75
